This is an account of results in ChEMBL document CHEMBL1138431, “Synthesis and cytotoxic activities of 4,5-diarylisoxazoles” (Bioorg Med Chem Lett, 2007).

The structures appear in SMILES notation.

One assay concerns HeLa. Description: Cytotoxicity against human HeLa cells. The assay is classed as functional, cell-based. In outline: (§1)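 Cells were grown under previously described culture conditions and tested in an MTT colorimetric assay.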
The test system of assay [1] is HepG2. The assay is described as follows: Cytotoxicity against human HepG2 cells. The assay is classed as functional, cell-based. The essentials: as §1
Assay [2] in a line: Cytotoxicity against human […] cells. The assay is classed as functional, cell-based. The essentials:
as §1

The subject of assay [3] is HepG2. Description: Cell cycle arrest in human HepG2 cells assessed as accumulation at S phase at 10 nM after 24 hrs relative to control.
The subject of assay [4] is HepG2. Description: Cell cycle arrest in human HepG2 cells assessed as accumulation at G2/M phase at 10 nM after 24 hrs relative to control.
The subject of assay [5] is HepG2. The assay is described as follows: Cell cycle arrest in human HepG2 cells assessed as accumulation at G0/G1 phase at 10 nM after 24 hrs relative to control.

By IC50 is commonly meant the concentration that inhibits the measured activity by half. On to `COc1ccc(-c2cnoc2-c2cc(OC)c(OC)c(OC)c2)cc1N`, for which the results for the 50% inhibitory concentration (IC50) (in the assay on HeLa; with HepG2 [1]; in assay [2]) were 22 pM, 65 pM and 135 pM, respectively. Also, the Activity with HepG2 [3] is 27.4%; in the assay on HepG2 [4] it was 69.8%; in the assay with HepG2 [5], 2.81%.
On to `COc1ccc(/C=C\c2cc(OC)c(OC)c(OC)c2)cc1O` [COMBRETASTATIN A4], for which the IC50 in the assay with HeLa worked out at 2750 pM; in the assay on HepG2 [1], 140 pM; in assay [2] it was 10 pM. Also, the results for the Activity in the assay on HepG2 [3], in the assay on HepG2 [4] and in the assay with HepG2 [5] were 19%, 79.3% and 1.68%, respectively.
